From ChEMBL document CHEMBL5226322, “Harnessing the Role of HDAC6 in Idiopathic Pulmonary Fibrosis: Design, Synthesis, Structural Analysis, and Biological Evaluation of Potent Inhibitors” (J Med Chem, 2021)
Calls of active or inactive are those of the source. The calls are words filed in the database; no cut-off is given here.

Key:
[1] = Metabolic stability in human liver microsome assessed as half life at 5 uM in presence of NADPH incubated up to 60 mins by HPLC analysis; format: ADME; conditions: microsomes, 1 h
[2] = test system: NIH3T3; assay: Cytotoxicity in mouse NIH3T3 cells assessed as reduction in cell viability at 15 uM incubated for 24 hrs by neutral red uptake method based UV/visible spectrophotometer analysis; format: toxicity; conditions: nih3t3, 24 h
How it was run: (§1)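 NIH3T3 mouse fibroblasts grown in DMEM with 10% FCS, L-glutamine/pen-strep and non-essential amino acids (37 °C, 5% CO2). Exposed 24 h to compound diluted from a DMSO stock into medium. Viability measured by Neutral Red uptake: 3 h in NR medium, then acetic acid/ethanol desorb, absorbance at 540 nm. Student's t-test, p<0.05.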

[3] = test system: NIH3T3; assay: Cytotoxicity in mouse NIH3T3 cells assessed as reduction in cell viability at 50 uM incubated for 24 hrs by neutral red uptake method based UV/visible spectrophotometer analysis; format: toxicity; conditions: nih3t3, 24 h; how it was run: as §1
[4] = test system: NIH3T3; assay: Cytotoxicity in mouse NIH3T3 cells assessed as reduction in cell viability at 75 uM incubated for 24 hrs by neutral red uptake method based UV/visible spectrophotometer analysis; format: toxicity; conditions: nih3t3, 24 h
How it was run: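 NIH3T3 fibroblasts grown in DMEM with 10% FCS, L-glutamine/pen-strep and non-essential amino acids at 37 °C, 5% CO2. Monolayers exposed 24 h to compound diluted from a DMSO stock into medium. Neutral Red medium then added for 3 h at 37 °C. Dye extracted with acetic acid/ethanol desorb solution and absorbance read at 540 nm. Student's t-test, p<0.05.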

[5] = test system: Heart; assay: Cardiotoxicity in Langendorff-perfused Sprague-Dawley rat heart assessed as effect on HR at 0.01 uM by ECG analysis (reference value: 235.7 +/-8.3 bpm); format: toxicity, tissue-based
[6] = test system: Heart; assay: Cardiotoxicity in Langendorff-perfused Sprague-Dawley rat heart assessed as effect on HR at 0.1 uM by ECG analysis (reference value: 235.7 +/-8.3 bpm); format: toxicity, tissue-based
[7] = test system: Heart; assay: Cardiotoxicity in Langendorff-perfused Sprague-Dawley rat heart assessed as effect on HR at 10 uM by ECG analysis (reference value: 235.7 +/-8.3 bpm); format: toxicity, tissue-based
[8] = test system: Heart; assay: Cardiotoxicity in Langendorff-perfused Sprague-Dawley rat heart assessed as effect on RR time at 0.01 uM by ECG analysis (reference value: 257.2 +/-8.1 milliseconds); format: toxicity, tissue-based
[9] = test system: Heart; assay: Cardiotoxicity in Langendorff-perfused Sprague-Dawley rat heart assessed as effect on RR time at 0.1 uM by ECG analysis (reference value: 257.2 +/-8.1 milliseconds); format: toxicity, tissue-based
[10] = test system: Heart; assay: Cardiotoxicity in Langendorff-perfused Sprague-Dawley rat heart assessed as effect on RR time at 10 uM by ECG analysis (reference value: 257.2 +/-8.1 milliseconds); format: toxicity, tissue-based
[11] = test system: Heart; assay: Cardiotoxicity in Langendorff-perfused Sprague-Dawley rat heart assessed as effect on PQ interval time at 0.01 uM by ECG analysis (reference value: 43.6 +/-2.5 milliseconds); format: toxicity, tissue-based
[12] = test system: Heart; assay: Cardiotoxicity in Langendorff-perfused Sprague-Dawley rat heart assessed as effect on PQ interval time at 0.1 uM by ECG analysis (reference value: 43.6 +/-2.5 milliseconds); format: toxicity, tissue-based
[13] = test system: Heart; assay: Cardiotoxicity in Langendorff-perfused Sprague-Dawley rat heart assessed as effect on PQ interval time at 1 uM by ECG analysis (reference value: 43.6 +/-2.5 milliseconds); format: toxicity, tissue-based
[14] = test system: Heart; assay: Cardiotoxicity in Langendorff-perfused Sprague-Dawley rat heart assessed as effect on QRS interval time at 0.01 uM by ECG analysis (reference value: 15.2 +/-0.2 milliseconds); format: toxicity, tissue-based
[15] = test system: Heart; assay: Cardiotoxicity in Langendorff-perfused Sprague-Dawley rat heart assessed as effect on QRS interval time at 0.1 uM by ECG analysis (reference value: 15.2 +/-0.2 milliseconds); format: toxicity, tissue-based
[16] = test system: Heart; assay: Cardiotoxicity in Langendorff-perfused Sprague-Dawley rat heart assessed as effect on QRS interval time at 1 uM by ECG analysis (reference value: 15.2 +/-0.2 milliseconds); format: toxicity, tissue-based
[17] = test system: Heart; assay: Cardiotoxicity in Langendorff-perfused Sprague-Dawley rat heart assessed as effect on QRS interval time at 10 uM by ECG analysis (reference value: 15.2 +/-0.2 milliseconds); format: toxicity, tissue-based
[18] = test system: Heart; assay: Cardiotoxicity in Langendorff-perfused Sprague-Dawley rat heart assessed as effect on QT interval time at 0.01 uM by ECG analysis (reference value: 76.2 +/-2.9 milliseconds); format: toxicity, tissue-based
[19] = test system: Heart; assay: Cardiotoxicity in Langendorff-perfused Sprague-Dawley rat heart assessed as effect on QT interval time at 1 uM by ECG analysis (reference value: 76.2 +/-2.9 milliseconds); format: toxicity, tissue-based
[20] = test system: Heart; assay: Cardiotoxicity in Langendorff-perfused Sprague-Dawley rat heart assessed as effect on QTc interval time at 0.1 uM by ECG analysis (reference value: 150.5 +/-5.5 milliseconds); format: toxicity, tissue-based
[21] = test system: Heart; assay: Cardiotoxicity in Langendorff-perfused Sprague-Dawley rat heart assessed as effect on QTc interval time at 1 uM by ECG analysis (reference value: 150.5 +/-5.5 milliseconds); format: toxicity, tissue-based
[22] = species on record: Homo sapiens; assay: Antifibrotic activity in TGF-beta1-induced human Lung parenchyma assessed as inhibition of alpha-SMA mRNA expression at 4.1 uM incubated upto 7 days by qRT-PCR analysis; format: functional; conditions: time <= 7.0 day
How it was run: (§2)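 Human lung parenchyma pieces (2 mm³) cultured in DMEM with TGF-β1 (10 ng/mL) plus compound at 0.41 or 4.1 μM or vehicle (0.1% DMSO). Tissue collected on day 7, homogenized, total RNA purified, then qRT-PCR for HDAC6, collagen I, collagen III, αSMA and fibronectin. Relative expression by the 2^-Ct method; n=3, paired t test.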

[23] = species on record: Homo sapiens; assay: Antifibrotic activity in TGF-beta1-induced human Lung parenchyma assessed as inhibition of collagen 1 mRNA expression at 4.1 uM incubated upto 7 days by qRT-PCR analysis; format: functional; conditions: time <= 7.0 day; how it was run: as §2
[24] = species on record: Homo sapiens; assay: Antifibrotic activity in TGF-beta1-induced human Lung parenchyma assessed as inhibition of collagen 3 mRNA expression at 4.1 uM incubated upto 7 days by qRT-PCR analysis; format: functional; conditions: time <= 7.0 day; how it was run: as §2
[25] = species on record: Homo sapiens; assay: Antifibrotic activity in TGF-beta1-induced human Lung parenchyma assessed as inhibition of HDAC6 mRNA expression at 4.1 uM incubated upto 7 days by qRT-PCR analysis; format: functional; conditions: time <= 7.0 day; how it was run: as §2
[26] = Mutagenecity in Salmonella typhimurium TA98 in presence of S9 fraction at 1 to 75 uM incubated for 90 mins by Ames test; format: toxicity, subcellular; conditions: salmonella enterica subsp. enterica serovar typhimurium, s9, 1.5 h, dose 1-75 µM
[27] = Toxicity in zebra fish embryo assessed as mild cardiac edema at 100 uM […]; set-up: species or system Danio rerio; conditions: zebrafish
How it was run: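 Wildtype Tübingen zebrafish larvae reared at 28.5 °C (14 h light/10 h dark) in embryo medium with methylene blue. From 3 days old, exposed for 2 days to 1, 10, 25, 50 or 100 µM in embryo medium, or 0.1% DMSO vehicle. 4 larvae per well in 400 µL, 8 larvae per group. Larvae scored for swim bladder inflation and cardiac edema.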

## CN1CCC2(CC1)c1ccccc1N(Cc1ccc(C(=O)NO)cc1)C2c1ccccc1F (racemic)
[1]
  t1/2: 51.68 min

## CC1(C)c2ccccc2N(Cc2ccc(C(=O)NO)cc2)C1c1cccnc1 (racemic)
[2]
  Activity: 94%
[3]
  Activity: 71%
[4]
  Activity: 53%
[5]
  Activity: 235.4 bpm
[6]
  Activity: 238.1 bpm
[7]
  Activity: 207.9 bpm
[8]
  Time: 255.9 ms
[9]
  Time: 253.7 ms
[10]
  Time: 294.1 ms
[11]
  Time: 44.1 ms
[12]
  Time: 44.6 ms
[13]
  Time: 44.5 ms
[14]
  Time: 15.6 ms
[15]
  Time: 15.4 ms
[16]
  Time: 15.8 ms
[17]
  Time: 18 ms
[18]
  Time: 78.1 ms
[19]
  Time: 76.4 ms
[20]
  Time: 155.1 ms
[21]
  Time: 150.8 ms
[22]
  Activity: Active
[23]
  Activity: Active
[24]
  Activity: Active
[25]
  Activity: Active
[26]
  Activity: Non-Toxic
[27]
  Activity: Toxic
